In ChEMBL document CHEMBL3822431, “Hydroxychalcone inhibitors of Streptococcus mutans glucosyl transferases and biofilms as potential anticaries agents” (Bioorg Med Chem Lett, 2016):
Calls of active or inactive are those of the source. The calls are words filed in the database; no cut-off is given here.

Legend:
[1] = biological target: T1, Glucosyltransferase-I (Streptococcus mutans serotype c (strain ATCC 700610 / UA159)) (UniProt P08987); assay: Inhibition of Wild-type Streptococcus mutans UA159 glucosyltransferase B at 50 uM by coomassie blue staining based SDS-PAGE method
T1 sequence (whole entry): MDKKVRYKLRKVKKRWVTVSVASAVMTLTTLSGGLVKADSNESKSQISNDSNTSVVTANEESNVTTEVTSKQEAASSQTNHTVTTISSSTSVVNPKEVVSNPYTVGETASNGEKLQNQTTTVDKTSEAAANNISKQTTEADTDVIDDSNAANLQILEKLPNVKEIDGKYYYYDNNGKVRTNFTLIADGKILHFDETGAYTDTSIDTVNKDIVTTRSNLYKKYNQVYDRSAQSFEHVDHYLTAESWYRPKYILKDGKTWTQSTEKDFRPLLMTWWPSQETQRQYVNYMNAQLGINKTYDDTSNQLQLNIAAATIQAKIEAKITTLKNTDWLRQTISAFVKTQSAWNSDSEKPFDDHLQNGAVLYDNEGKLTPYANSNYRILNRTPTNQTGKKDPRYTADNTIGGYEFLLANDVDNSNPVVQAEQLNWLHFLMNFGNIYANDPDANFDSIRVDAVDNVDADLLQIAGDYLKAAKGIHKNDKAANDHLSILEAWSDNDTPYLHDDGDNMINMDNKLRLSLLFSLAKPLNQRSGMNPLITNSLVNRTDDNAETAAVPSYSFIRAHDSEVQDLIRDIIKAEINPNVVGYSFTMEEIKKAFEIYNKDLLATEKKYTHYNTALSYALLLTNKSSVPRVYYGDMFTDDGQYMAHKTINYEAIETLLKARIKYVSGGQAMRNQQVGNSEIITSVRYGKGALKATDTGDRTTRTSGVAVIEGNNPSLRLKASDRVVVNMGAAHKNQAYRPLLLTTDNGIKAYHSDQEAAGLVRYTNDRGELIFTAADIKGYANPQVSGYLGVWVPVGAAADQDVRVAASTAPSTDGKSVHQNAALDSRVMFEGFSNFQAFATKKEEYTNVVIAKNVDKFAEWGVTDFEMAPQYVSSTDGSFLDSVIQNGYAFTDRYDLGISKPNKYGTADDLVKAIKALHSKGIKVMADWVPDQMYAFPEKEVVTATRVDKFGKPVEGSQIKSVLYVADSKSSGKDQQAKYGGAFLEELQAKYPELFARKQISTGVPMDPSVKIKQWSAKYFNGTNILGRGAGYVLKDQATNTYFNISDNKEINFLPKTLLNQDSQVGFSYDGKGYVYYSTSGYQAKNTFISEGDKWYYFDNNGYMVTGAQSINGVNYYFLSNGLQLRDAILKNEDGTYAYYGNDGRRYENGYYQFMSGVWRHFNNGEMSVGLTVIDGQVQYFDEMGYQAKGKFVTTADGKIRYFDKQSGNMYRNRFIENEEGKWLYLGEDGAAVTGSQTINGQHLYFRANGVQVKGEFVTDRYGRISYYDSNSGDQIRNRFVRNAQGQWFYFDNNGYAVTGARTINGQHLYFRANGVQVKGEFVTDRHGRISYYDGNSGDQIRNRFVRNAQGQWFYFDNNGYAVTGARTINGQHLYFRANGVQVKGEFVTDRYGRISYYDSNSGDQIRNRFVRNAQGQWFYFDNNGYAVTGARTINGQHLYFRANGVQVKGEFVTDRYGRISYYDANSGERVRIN
Method in brief: (§1)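 Compound (50 µM) added to overnight S. mutans UA159 wild-type cultures; Gtfs collected and concentrated from supernatants, run on SDS-PAGE in duplicate; one gel Coomassie blue stained for protein levels.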

[2] = biological target: T2, Glucosyltransferase-S (Streptococcus mutans serotype c (strain ATCC 700610 / UA159)) (UniProt P49331); assay: Inhibition of Wild-type Streptococcus mutans UA159 glucosyltransferase D at 50 uM by coomassie blue staining based SDS-PAGE method; method in brief: as §1
T2 sequence (whole entry): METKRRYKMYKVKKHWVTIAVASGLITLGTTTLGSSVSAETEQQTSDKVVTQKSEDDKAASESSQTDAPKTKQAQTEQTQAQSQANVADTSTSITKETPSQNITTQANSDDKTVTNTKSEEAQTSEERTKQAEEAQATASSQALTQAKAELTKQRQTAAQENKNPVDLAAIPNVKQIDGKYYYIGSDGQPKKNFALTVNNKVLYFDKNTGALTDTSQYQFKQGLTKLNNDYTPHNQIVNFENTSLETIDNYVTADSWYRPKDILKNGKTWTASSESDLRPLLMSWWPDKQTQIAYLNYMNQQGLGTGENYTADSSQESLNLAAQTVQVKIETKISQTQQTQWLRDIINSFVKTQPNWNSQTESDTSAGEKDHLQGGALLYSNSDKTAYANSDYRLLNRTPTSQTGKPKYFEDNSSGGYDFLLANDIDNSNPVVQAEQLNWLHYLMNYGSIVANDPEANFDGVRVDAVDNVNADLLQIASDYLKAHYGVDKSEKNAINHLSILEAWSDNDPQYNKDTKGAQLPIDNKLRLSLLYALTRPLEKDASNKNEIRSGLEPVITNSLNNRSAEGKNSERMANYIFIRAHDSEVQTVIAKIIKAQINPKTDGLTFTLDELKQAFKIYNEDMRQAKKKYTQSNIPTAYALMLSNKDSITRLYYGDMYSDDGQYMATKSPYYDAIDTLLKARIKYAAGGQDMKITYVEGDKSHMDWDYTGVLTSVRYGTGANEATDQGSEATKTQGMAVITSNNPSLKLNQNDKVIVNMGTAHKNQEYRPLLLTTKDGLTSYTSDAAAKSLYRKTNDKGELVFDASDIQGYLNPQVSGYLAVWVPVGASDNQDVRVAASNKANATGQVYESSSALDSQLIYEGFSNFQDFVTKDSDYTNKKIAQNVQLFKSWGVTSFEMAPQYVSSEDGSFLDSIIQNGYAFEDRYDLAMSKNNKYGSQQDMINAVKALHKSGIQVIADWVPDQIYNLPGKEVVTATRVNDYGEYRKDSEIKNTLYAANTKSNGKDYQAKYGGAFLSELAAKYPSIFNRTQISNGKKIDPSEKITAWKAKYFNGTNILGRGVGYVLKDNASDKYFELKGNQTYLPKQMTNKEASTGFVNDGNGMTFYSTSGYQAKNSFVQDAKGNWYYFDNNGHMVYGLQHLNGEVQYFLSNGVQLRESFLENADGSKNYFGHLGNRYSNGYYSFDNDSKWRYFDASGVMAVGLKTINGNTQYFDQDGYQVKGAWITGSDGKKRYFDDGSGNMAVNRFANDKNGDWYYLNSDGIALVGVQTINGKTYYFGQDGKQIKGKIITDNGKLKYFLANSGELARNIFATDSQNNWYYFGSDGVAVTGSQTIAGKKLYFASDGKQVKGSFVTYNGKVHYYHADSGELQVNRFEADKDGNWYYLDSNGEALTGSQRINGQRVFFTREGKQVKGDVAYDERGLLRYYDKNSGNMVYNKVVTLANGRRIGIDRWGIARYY

## O=C(/C=C\c1ccc(O)cc1O)c1cccc(O)c1
[1]
  inhibition: Active
[2]
  inhibition: Active

## O=C(/C=C/c1ccc(O)cc1O)c1ccc(O)cc1
[1]
  inhibition: Active
[2]
  inhibition: Active

## O=C(/C=C\c1ccc(O)cc1O)c1ccc(O)cc1
[1]
  inhibition: Active
[2]
  inhibition: Active

## O=C(/C=C/c1ccc(O)cc1O)c1cccc(O)c1 (stereo in doubt; 9a)
[1]
  inhibition: Active
[2]
  inhibition: Active

## O=C(/C=C/c1cc(O)c(O)cc1O)c1ccccc1O (stereo in doubt; 18c)
[1]
  inhibition: Active
[2]
  inhibition: Active
